Blank lines part the entries; values can stand above or below the compound they belong to.
Tests used:
[1] = target: Phosphatidylinositol 4,5-bisphosphate 3-kinase catalytic subunit alpha isoform (Homo sapiens, UniProt P42336); assay: Inhibition of PI3Kalpha
T47D [2] = assay: Antiproliferative activity against human T47D cells by MTT assay; type: functional, cell-based
Outline: (§1)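 Human breast cancer cultures (T47D, SK-BR3, MCF-7) exposed to compound. Cell viability is read by MTT and expressed as growth IC50.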

MCF7 = assay: Antiproliferative activity against human MCF7 cells assessed as by MTT assay; type: functional, cell-based; outline: as §1
SK-BR-3 = assay: Antiproliferative activity against human SKBR3 cells by MTT assay; type: functional, cell-based; outline: as §1
T47D [3] = assay: Induction of apoptosis in human T47D cells assessed as increase in non-viable cells at 10 uM after 24 hrs using annexin-V FITC and PI staining by flow cytometric analysis relative to control; type: functional
Outline: (§2)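 T47D cells treated with various compound concentrations for 24 h, then stained with Annexin V-FITC and PI and analysed by flow cytometry. Early-apoptotic cells are Annexin V-positive/PI-negative. Changes are expressed relative to untreated control.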

T47D [4] = assay: Induction of apoptosis in human T47D cells assessed as decrease in viable cells at 1 uM after 24 hrs using annexin-V FITC and PI staining by flow cytometric analysis relative to control; type: functional; outline: as §2
T47D [5] = assay: Induction of apoptosis in human T47D cells assessed as decrease in viable cells at 50 uM after 24 hrs using annexin-V FITC and PI staining by flow cytometric analysis relative to control; type: functional; outline: as §2
T47D [6] = assay: Induction of apoptosis in human T47D cells assessed as increase in early apoptotic cells at 50 uM after 24 hrs using annexin-V FITC and PI staining by flow cytometric analysis relative to control; type: functional; outline: as §2
T47D [7] = assay: Induction of apoptosis in human T47D cells assessed as increase in late apoptotic cells at 10 uM after 24 hrs using annexin-V FITC and PI staining by flow cytometric analysis relative to control; type: functional; outline: as §2
T47D [8] = assay: Induction of apoptosis in human T47D cells assessed as increase in non-viable cells at 50 uM after 24 hrs using annexin-V FITC and PI staining by flow cytometric analysis relative to control; type: functional; outline: as §2
T47D [9] = assay: Induction of apoptosis in human T47D cells assessed as increase in early apoptotic cells at 1 uM after 24 hrs using annexin-V FITC and PI staining by flow cytometric analysis relative to control; type: functional; outline: as §2
T47D [10] = assay: Induction of apoptosis in human T47D cells assessed as increase in late apoptotic cells at 50 uM after 24 hrs using annexin-V FITC and PI staining by flow cytometric analysis relative to control; type: functional; outline: as §2
T47D [11] = assay: Induction of apoptosis in human T47D cells assessed as increase in late apoptotic cells at 1 uM after 24 hrs using annexin-V FITC and PI staining by flow cytometric analysis relative to control; type: functional; outline: as §2
HUVEC [12] = assay: Antiangiogenic activity against HUVEC assessed as inhibition of tubular network formation on matrigels beds; type: functional, cell-based; details: Homo sapiens
Outline: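 HUVECs plated onto Matrigel beds and treated with DMSO vehicle or compound at 0.1, 1 and 10 µM. Read-out is formation of a capillary-like tubular network, assessed from representative images.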

T47D [13] = assay: Induction of apoptosis in human T47D cells assessed as decrease in viable cells at 10 uM after 24 hrs using annexin-V FITC and PI staining by flow cytometric analysis relative to control; type: functional; outline: as §2
HUVEC [14] = assay: Antiangiogenic activity against HUVEC assessed as inhibition of wound-induced migration of cells to non-wounded region; type: functional, cell-based; details: Homo sapiens
Outline: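 HUVEC wound-induced migration assay. Migration is quantified by counting the cells that moved beyond the reference line into the non-wounded region.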

T47D [15] = assay: Induction of apoptosis in human T47D cells assessed as increase in early apoptotic cells at 10 uM after 24 hrs using annexin-V FITC and PI staining by flow cytometric analysis relative to control; type: functional; outline: as §2
T47D [16] = assay: Induction of apoptosis in human T47D cells assessed as increase in non-viable cells at 1 uM after 24 hrs using annexin-V FITC and PI staining by flow cytometric analysis relative to control; type: functional; outline: as §2

Chain of Phosphatidylinositol 4,5-bisphosphate 3-kinase catalytic subunit alpha isoform (P42336 whole entry, canonical isoform): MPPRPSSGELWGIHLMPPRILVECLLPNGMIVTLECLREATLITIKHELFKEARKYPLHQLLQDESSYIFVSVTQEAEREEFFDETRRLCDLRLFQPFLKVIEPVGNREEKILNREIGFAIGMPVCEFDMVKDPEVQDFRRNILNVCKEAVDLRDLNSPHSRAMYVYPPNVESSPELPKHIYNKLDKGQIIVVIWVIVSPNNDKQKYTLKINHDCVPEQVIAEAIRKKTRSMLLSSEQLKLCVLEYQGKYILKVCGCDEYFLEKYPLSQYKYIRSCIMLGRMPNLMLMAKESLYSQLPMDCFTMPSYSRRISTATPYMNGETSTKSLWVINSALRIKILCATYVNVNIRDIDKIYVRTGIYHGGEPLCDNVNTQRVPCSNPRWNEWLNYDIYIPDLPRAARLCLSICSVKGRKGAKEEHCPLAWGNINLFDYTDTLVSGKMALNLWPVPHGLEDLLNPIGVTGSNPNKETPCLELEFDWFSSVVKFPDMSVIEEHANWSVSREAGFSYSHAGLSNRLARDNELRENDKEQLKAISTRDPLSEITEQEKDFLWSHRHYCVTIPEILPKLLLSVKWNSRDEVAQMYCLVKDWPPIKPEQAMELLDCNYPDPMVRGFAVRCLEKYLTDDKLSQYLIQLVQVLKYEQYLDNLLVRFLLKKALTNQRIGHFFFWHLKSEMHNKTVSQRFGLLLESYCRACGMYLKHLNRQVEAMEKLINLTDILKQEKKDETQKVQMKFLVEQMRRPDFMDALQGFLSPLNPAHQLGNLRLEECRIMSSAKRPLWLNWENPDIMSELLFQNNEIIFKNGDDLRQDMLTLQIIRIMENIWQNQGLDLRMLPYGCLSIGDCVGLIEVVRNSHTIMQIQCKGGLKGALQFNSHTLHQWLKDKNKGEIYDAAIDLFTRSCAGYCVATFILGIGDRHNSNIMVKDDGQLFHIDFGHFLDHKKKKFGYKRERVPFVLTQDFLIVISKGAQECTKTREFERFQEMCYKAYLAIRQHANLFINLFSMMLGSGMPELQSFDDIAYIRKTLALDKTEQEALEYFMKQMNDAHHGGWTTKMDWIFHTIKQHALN

- IC50 [1]: 0.13 µM
SMILES: N#Cc1cccc(-c2c[nH]c3ncc(-c4cnc(N)c(NS(=O)(=O)N5CCOCC5)c4)cc23)c1

- IC50 [1]: 0.73 µM
SMILES: CC(=O)c1c[nH]c2ncc(-c3cnc(N)c(NS(=O)(=O)N4CCOCC4)c3)cc12

- IC50 [1]: 0.003 µM
SMILES: COc1ccc(-c2c[nH]c3ncc(-c4cnc(N)c(NS(=O)(=O)c5ccc(F)cc5F)c4)cc23)cc1OC

- IC50 (T47D [2]): 0.7 µM
- IC50 (SK-BR-3): 3.7 µM
SMILES: COc1ccc(-c2c[nH]c3ncc(-c4cnc(N)c(NS(=O)(=O)N5CCOCC5)c4)cc23)cc1OC
- Activity (T47D [3]): 2.86%
- Activity (T47D [4]): 94.44%
- Activity (T47D [5]): 19.64%
- Activity (T47D [6]): 28.24%
- Activity (T47D [7]): 4.98%
- Activity (T47D [8]): 7.32%
- Activity (T47D [9]): 1.56%
- Activity (T47D [10]): 47.5%
- Activity (T47D [11]): 3.04%
- Activity (HUVEC [12]): Dose-dependent effect
- Activity (T47D [13]): 90.61%
- Activity (HUVEC [14]): Dose-dependent effect
- Activity (T47D [15]): 1.52%
- Activity (T47D [16]): 0.96%

The next lines start with the compound.

SMILES: N#Cc1cccc(-c2c[nH]c3ncc(-c4cncc(NS(=O)(=O)c5ccc(F)cc5F)c4)cc23)c1
- IC50 [1]: 0.027 µM

SMILES: CS(=O)(=O)Nc1cccc(-c2c[nH]c3ncc(-c4cncc(NS(=O)(=O)c5ccccc5)c4)cc23)c1
- IC50 [1]: 0.95 µM

SMILES: COc1ccc(-c2c[nH]c3ncc(-c4cncc(N)c4)cc23)cc1OC
- IC50 [1]: 0.46 µM

SMILES: CC(=O)c1c[nH]c2ncc(-c3cncc(NS(=O)(=O)c4ccccc4)c3)cc12
- IC50 [1]: 0.62 µM

SMILES: O=S(=O)(Nc1cncc(-c2cnc3[nH]ccc3c2)c1)c1ccccc1
- IC50 [1]: 5.2 µM

SMILES: O=S(=O)(Nc1cncc(-c2cnc3[nH]cc(-c4cccnc4)c3c2)c1)c1ccccc1
- IC50 (T47D [2]): 3.6 µM
- IC50 (MCF7): 6.8 µM
- IC50 [1]: 0.012 µM
- IC50 (SK-BR-3): 12 µM

SMILES: COc1ccc(-c2c[nH]c3ncc(-c4cccc(NS(=O)(=O)c5ccccc5)c4)cc23)cc1OC
- IC50 [1]: 1.6 µM

SMILES: N#Cc1cccc(-c2c[nH]c3ncc(-c4cncc(NS(=O)(=O)c5ccccc5)c4)cc23)c1
- IC50 [1]: 0.031 µM

SMILES: COc1ccc(-c2c[nH]c3ncc(-c4cncc(NS(=O)(=O)c5ccccc5)c4)cc23)cc1OC
- IC50 (T47D [2]): 8.5 µM
- IC50 [1]: 0.012 µM
- IC50 (SK-BR-3): 22 µM
